From ChEMBL document CHEMBL2046419, “Antibacterial anthraquinone derivatives from a sea anemone-derived fungus Nigrospora sp” (J Nat Prod, 2012)
In brackets after ≈: the same amount, converted by molar mass.

Columns and labels:
Vibrio anguillarum = test: Antibacterial activity against Vibrio anguillarum ATCC 19019 after 24 hrs by serial dilution technique; type: functional; conditions: ATCC 19019, 24 h
Staphylococcus albus = test: Antibacterial activity against Staphylococcus albus ATCC 8799 after 24 hrs by serial dilution technique; conditions: ATCC 8799, 24 h
Vibrio parahaemolyticus = test: Antibacterial activity against Vibrio parahaemolyticus ATCC 17802 after 24 hrs by serial dilution technique; type: functional; conditions: ATCC 17802, 24 h
Escherichia coli = test: Antibacterial activity against Escherichia coli ATCC 25922 after 24 hrs by serial dilution technique; type: functional; conditions: ATCC 25922, 24 h
Staphylococcus aureus = test: Antibacterial activity against Staphylococcus aureus ATCC 27154 after 24 hrs by serial dilution technique; type: functional; conditions: ATCC 27154, 24 h
Micrococcus luteus = test: Antibacterial activity against Micrococcus luteus ATCC 49732 after 24 hrs by serial dilution technique; type: functional; conditions: ATCC 49732, 24 h
Bacillus subtilis = test: Antibacterial activity against Bacillus subtilis ATCC 6633 after 24 hrs by serial dilution technique; type: functional; conditions: ATCC 6633, 24 h
Bacillus cereus [1] = test: Antibacterial activity against Bacillus cereus ACCC 11077 after 24 hrs by serial dilution technique; type: functional; conditions: ACCC 11077, 24 h
Micrococcus = test: Antibacterial activity against Micrococcus tetragenus ATCC 13623 after 24 hrs by serial dilution technique; type: functional; conditions: ATCC 13623, 24 h
A549 = test: Cytotoxicity against human A549 cells by MTT assay; type: functional, cell-based
Summary of the method: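 A549 human lung cancer cells, MTT read-out, mitomycin as positive control; IC50 reported in μM.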

Bacillus cereus [2] = test: Ratio of ciprofloxacin MIC to compound MIC for Bacillus cereus ACCC 11077; type: functional

Structure (SMILES)	MIC (Vibrio anguillarum)	MIC (Staphylococcus albus)	MIC (Escherichia coli)	MIC (Staphylococcus aureus)	MIC (Micrococcus luteus)	MIC (Bacillus subtilis)	MIC (Bacillus cereus [1])	MIC (Micrococcus)	MIC (Vibrio parahaemolyticus)	IC50 (A549)	Ratio (Bacillus cereus [2])
COc1cc(O)c2c(c1O)[C@H](O)[C@H]1C[C@](C)(O)[C@H](O)C[C@@H]1C2=O	1.56 µM (≈ 0.506 µg/mL)	> 100 µM	6.25 µM (≈ 2.03 µg/mL)	25 µM (≈ 8.11 µg/mL)	25 µM (≈ 8.11 µg/mL)	12.5 µM (≈ 4.05 µg/mL)	12.5 µM (≈ 4.05 µg/mL)	1.56 µM (≈ 0.506 µg/mL)	12.5 µM (≈ 4.05 µg/mL)	> 50 µM	
COc1cc(O)c2c(c1O)[C@H](OC)[C@H]1C[C@](C)(O)[C@H](O)C[C@H]1C2=O	25 µM (≈ 8.46 µg/mL)	> 100 µM	0.78 µM (≈ 0.264 µg/mL)	1.56 µM (≈ 0.528 µg/mL)	> 100 µM	> 100 µM	50 µM (≈ 16.9 µg/mL)	0.78 µM (≈ 0.264 µg/mL)	25 µM (≈ 8.46 µg/mL)	> 50 µM	
COC1=CC(=O)c2cc3c(c(O)c2C1=O)C[C@](C)(O)[C@H](O)[C@H]3O	2.5 µM (≈ 0.801 µg/mL)	5 µM (≈ 1.6 µg/mL)	2.5 µM (≈ 0.801 µg/mL)	2.5 µM (≈ 0.801 µg/mL)	20 µM (≈ 6.41 µg/mL)	0.625 µM (≈ 0.2 µg/mL)	10 µM (≈ 3.2 µg/mL)	1.25 µM (≈ 0.4 µg/mL)	1.25 µM (≈ 0.4 µg/mL)	4.56 µM	
COC1=CC(=O)c2c(O)c3c(c(O)c2C1=O)C[C@](C)(O)[C@H](OC(C)=O)C3	0.0975 µM (≈ 0.0353 µg/mL)	200 µM (≈ 72.5 µg/mL)	> 200 µM	> 200 µM	100 µM (≈ 36.2 µg/mL)	0.78 µM (≈ 0.283 µg/mL)	0.0488 µM (≈ 0.0177 µg/mL)	0.195 µM (≈ 0.0707 µg/mL)	0.78 µM (≈ 0.283 µg/mL)	5.25 µM	25
COC1=CC(=O)c2c(O)c3c(c(O)c2C1=O)C[C@](C)(O)[C@H](OC(C)=O)[C@H]3O	> 200 µM	> 200 µM	> 200 µM	> 200 µM	> 200 µM	> 200 µM	3.12 µM (≈ 1.18 µg/mL)	3.12 µM (≈ 1.18 µg/mL)	> 200 µM	2.72 µM	
COc1cc(O)c2c(c1O)C(=O)c1cc(C)c(O)cc1C2=O	> 200 µM	> 200 µM	> 200 µM	> 200 µM	> 200 µM	> 200 µM	> 200 µM	> 200 µM	> 200 µM	> 50 µM	
COc1cc(O)c2c(c1OC(C)=O)C(=O)c1cc(C)ccc1C2=O	> 200 µM	> 200 µM	> 200 µM	> 200 µM	> 200 µM	> 200 µM	> 200 µM	> 200 µM	> 200 µM		
COc1cc(O)c2c(c1O)C(=O)C1=C(C[C@@H](O)[C@@](C)(O)C1)C2=O	3.12 µM (≈ 0.999 µg/mL)	3.12 µM (≈ 0.999 µg/mL)	1.56 µM (≈ 0.5 µg/mL)	3.12 µM (≈ 0.999 µg/mL)	200 µM (≈ 64.1 µg/mL)	3.12 µM (≈ 0.999 µg/mL)	3.12 µM (≈ 0.999 µg/mL)	3.12 µM (≈ 0.999 µg/mL)	3.12 µM (≈ 0.999 µg/mL)		
COc1cc(O)c2c(c1O)[C@H](O)[C@H]1C[C@](C)(O)[C@H](O)[C@@H](O)[C@@H]1C2=O [9ALPHA-HYDROXYHALOROSELLINIA A]	3.12 µM (≈ 1.06 µg/mL)	> 100 µM	1.56 µM (≈ 0.531 µg/mL)	0.78 µM (≈ 0.265 µg/mL)	> 100 µM	12.5 µM (≈ 4.25 µg/mL)	12.5 µM (≈ 4.25 µg/mL)	3.12 µM (≈ 1.06 µg/mL)	3.12 µM (≈ 1.06 µg/mL)	41.5 µM	
COc1cc(O)c2c(c1O)C(=O)c1cc(C)ccc1C2=O [AUSTROCORTIRUBIN]	> 200 µM	> 200 µM	> 200 µM	> 200 µM	> 200 µM	> 200 µM	> 200 µM	> 200 µM	> 200 µM	> 50 µM	
COC1=CC(=O)c2c(O)c3c(c(O)c2C1=O)C[C@](C)(O)[C@H](O)[C@H]3O [BOSTRYCIN]	0.39 µM (≈ 0.131 µg/mL)	3.12 µM (≈ 1.05 µg/mL)	1.56 µM (≈ 0.525 µg/mL)	1.56 µM (≈ 0.525 µg/mL)	100 µM (≈ 33.6 µg/mL)	3.12 µM (≈ 1.05 µg/mL)	3.12 µM (≈ 1.05 µg/mL)	3.12 µM (≈ 1.05 µg/mL)	3.12 µM (≈ 1.05 µg/mL)		
O=C(O)c1cn(C2CC2)c2cc(N3CCNCC3)c(F)cc2c1=O [CIPROFLOXACIN]	0.078 µM (≈ 0.0258 µg/mL)	0.312 µM (≈ 0.103 µg/mL)	0.156 µM (≈ 0.0517 µg/mL)	0.156 µM (≈ 0.0517 µg/mL)	2.5 µM (≈ 0.828 µg/mL)	0.312 µM (≈ 0.103 µg/mL)	1.25 µM (≈ 0.414 µg/mL)	0.039 µM (≈ 0.0129 µg/mL)	0.078 µM (≈ 0.0258 µg/mL)		
CO[C@@]12[C@H](COC(N)=O)C3=C(C(=O)C(C)=C(N)C3=O)N1C[C@@H]1N[C@@H]12 [MITOMYCIN]										3 µM	
COC1=CC(=O)c2c(cc3c(c2O)C[C@@H](O)[C@@](C)(O)C3)C1=O [NIGROSPORIN B]	1.25 µM (≈ 0.38 µg/mL)	2.5 µM (≈ 0.761 µg/mL)	1.25 µM (≈ 0.38 µg/mL)	1.25 µM (≈ 0.38 µg/mL)	10 µM (≈ 3.04 µg/mL)	0.312 µM (≈ 0.0949 µg/mL)	0.312 µM (≈ 0.0949 µg/mL)	0.625 µM (≈ 0.19 µg/mL)	0.625 µM (≈ 0.19 µg/mL)	3.32 µM	

Now from value to compound, other results behind:

MIC (Vibrio anguillarum)	MIC (Staphylococcus albus)	MIC (Escherichia coli)	MIC (Staphylococcus aureus)	MIC (Micrococcus luteus)	MIC (Bacillus subtilis)	MIC (Bacillus cereus [1])	MIC (Micrococcus)	Structure (SMILES)	MIC (Vibrio parahaemolyticus)	IC50 (A549)	Ratio (Bacillus cereus [2])
> 200 µM	100 µM (≈ 34.2 µg/mL)	> 200 µM	100 µM (≈ 34.2 µg/mL)	> 200 µM	> 200 µM	> 200 µM	> 200 µM	COc1cc(O)c2c(c1OC(C)=O)C(=O)c1cc(C)c(O)cc1C2=O	> 200 µM		
> 200 µM	> 200 µM	> 200 µM	> 200 µM	> 200 µM	> 200 µM	> 200 µM	> 200 µM	COc1cc(OC(C)=O)c2c(c1O)C(=O)c1cc(C)c(O)cc1C2=O	> 200 µM		
> 200 µM	> 200 µM	> 200 µM	> 200 µM	> 200 µM	12.5 µM (≈ 4.28 µg/mL)	50 µM (≈ 17.1 µg/mL)	> 200 µM	COc1cc(O)c2c(c1O)C(=O)c1cc(C)c(OC(C)=O)cc1C2=O	> 200 µM		
4.7 µM (≈ 1.81 µg/mL)	> 150 µM	> 150 µM	> 150 µM	> 150 µM	5 µM (≈ 1.92 µg/mL)	37.5 µM (≈ 14.4 µg/mL)	9.4 µM (≈ 3.61 µg/mL)	COc1cc(OC(C)=O)c2c(c1OC(C)=O)C(=O)c1cc(C)c(O)cc1C2=O	75 µM (≈ 28.8 µg/mL)		
> 200 µM	> 200 µM	> 200 µM	> 200 µM	200 µM (≈ 76.9 µg/mL)	> 200 µM	> 200 µM	200 µM (≈ 76.9 µg/mL)	COc1cc(O)c2c(c1OC(C)=O)C(=O)c1cc(C)c(OC(C)=O)cc1C2=O	> 200 µM		
> 200 µM	50 µM (≈ 19.2 µg/mL)	> 200 µM	> 200 µM	> 200 µM	50 µM (≈ 19.2 µg/mL)	> 200 µM	> 200 µM	COc1cc(OC(C)=O)c2c(c1O)C(=O)c1cc(C)c(OC(C)=O)cc1C2=O	> 200 µM		
140 µM (≈ 59.7 µg/mL)	70 µM (≈ 29.8 µg/mL)	> 140 µM	> 140 µM	140 µM (≈ 59.7 µg/mL)	35 µM (≈ 14.9 µg/mL)	140 µM (≈ 59.7 µg/mL)	> 140 µM	COc1cc(OC(C)=O)c2c(c1OC(C)=O)C(=O)c1cc(C)c(OC(C)=O)cc1C2=O	> 140 µM	> 50 µM	
